Data set [1] deals with C-C chemokine receptor type 5 (Macaca mulatta, UniProt P61813). The data set is described as follows: Displacement of [125I]-MIP-1alpha from CCR5 in rhesus monkey Chem-1 cell membranes after 120 mins by liquid scintillation counting analysis. A general note: In a radioligand displacement assay an active substance lowers the binding of a labelled ligand.
The target in data set [2] is T1, C-C chemokine receptor type 5 (Homo sapiens, UniProt P51681). The data set can be described thus: Antagonist activity at CCR5 in Gqi5 transfected human MOLT4 cells assessed as inhibition of RANTES-stimulated Ca2+ influx preincubated for 15 mins followed by […]. The format is functional, cell-based, MOLT-4. Put shortly:
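CCR5-MOLT-4 cells transfected with chimeric […]. Inhibition of RANTES-stimulated Ca2+ flux was measured. IC50 is the mean ± S.E.M. of three independent experiments.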
Target sequence in this assay (P51681 whole entry): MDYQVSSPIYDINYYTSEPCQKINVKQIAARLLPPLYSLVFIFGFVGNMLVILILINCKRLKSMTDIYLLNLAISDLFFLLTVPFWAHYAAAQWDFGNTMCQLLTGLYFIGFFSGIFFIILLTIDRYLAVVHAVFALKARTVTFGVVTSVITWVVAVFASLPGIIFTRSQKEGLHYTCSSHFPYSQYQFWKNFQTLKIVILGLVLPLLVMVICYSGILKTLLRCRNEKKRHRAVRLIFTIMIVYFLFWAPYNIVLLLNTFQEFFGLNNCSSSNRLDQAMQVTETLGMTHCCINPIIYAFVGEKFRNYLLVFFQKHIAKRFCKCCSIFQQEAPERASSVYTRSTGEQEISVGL

For data set [3], the target named is T2, Mu-type opioid receptor (Homo sapiens, UniProt P35372). The data set is described as follows: Agonist activity at human mu opioid receptor expressed in Gqi5 transfected CHO cells after 15 mins. The class given is cell-based. Put shortly: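 hMOR-expressing CHO cells transfected with chimeric […] were tested for direct Ca2+ mobilization (agonist mode).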

Data set [4] deals with T2, Mu-type opioid receptor. The data set can be described thus: Displacement of [3H]-naloxone from human mu opioid receptor expressed in CHO cells after 1 hr. The class given is cell-based. In a few lines: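 Competitive binding in hMOR-expressing CHO cells with [3H]naloxone as radioligand. Ki is the mean ± S.E.M. of three independent experiments.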
Data set [5] addresses T2, Mu-type opioid receptor. The data set can be described thus: Antagonist activity at human mu opioid receptor expressed in Gqi5 transfected CHO cells assessed as inhibition of DAMGO-stimulated Ca2+ influx preincubated for 15 mins followed by DAMGO challenge. The format is functional, cell-based. Put shortly: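 hMOR-CHO cells transfected with chimeric […]. Inhibition of DAMGO-stimulated Ca2+ flux was measured. IC50 is the mean ± S.E.M. of three independent experiments.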

The next data set is filed under the species Homo sapiens. The data set is described as follows: Binding affinity to CCR5/MOR in human astrocytes assessed as inhibition of R5 HIV-1 SF162 infection by measuring Tat protein expression at 1.5 uM preincubated for 30 to 60 mins followed by viral infection measured after 18 hrs by luciferase reporter gene assay. The format is cell-based. Put shortly: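 Human astrocytes infected with R5 HIV-1 SF162. Infectivity was read as relative Tat protein expression by luciferase-based assay at 18 h post-infection. Tested at 1.5 μM after an initial dose-response study. Values are from three independent experiments, compared against uninfected and infected controls.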
Background: In a reporter assay the amount or activity of a reporter protein is the signal.

Data set [6] deals with CCR5/mu opioid receptor complex (Homo sapiens) (UniProt P51681+P35372). The conditions noted are these: 100 nM.
The target of data set [7] is T1, C-C chemokine receptor type 5. The data set is described as follows: Agonist activity at CCR5 in Gqi5 transfected human MOLT4 cells after 15 mins. The conditions noted are these: MOLT-4. The format is cell-based. In a few lines: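 Ca2+ mobilization, agonist mode, in CCR5-MOLT-4 cells transfected with chimeric […]. Intracellular Ca2+ flux was read directly, with no agonist challenge.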
Target sequence in this assay (P51681 whole entry, looked up): as the sequence (P51681 whole entry) above

Data set [8] in a line: Cytotoxicity against human astrocytes assessed as cell viability at 100 nM by AOPI staining-based fluorescence assay. Particulars: astrocyte, 0.1 µM. Put shortly:
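Astroglial cell viability after exposure at 100 nM, assessed by dual green/red fluorescence labeling with AOPI.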

The structures appear in SMILES notation. Calls of active or inactive are those of the source. The calls are words filed in the database; no cut-off is given here.

As a reminder, the Ki is a measure of affinity in units of concentration, obtained from inhibition or displacement. For orientation: IC50 means the midpoint of a concentration-inhibition curve.

T2 sequence (P35372 whole entry): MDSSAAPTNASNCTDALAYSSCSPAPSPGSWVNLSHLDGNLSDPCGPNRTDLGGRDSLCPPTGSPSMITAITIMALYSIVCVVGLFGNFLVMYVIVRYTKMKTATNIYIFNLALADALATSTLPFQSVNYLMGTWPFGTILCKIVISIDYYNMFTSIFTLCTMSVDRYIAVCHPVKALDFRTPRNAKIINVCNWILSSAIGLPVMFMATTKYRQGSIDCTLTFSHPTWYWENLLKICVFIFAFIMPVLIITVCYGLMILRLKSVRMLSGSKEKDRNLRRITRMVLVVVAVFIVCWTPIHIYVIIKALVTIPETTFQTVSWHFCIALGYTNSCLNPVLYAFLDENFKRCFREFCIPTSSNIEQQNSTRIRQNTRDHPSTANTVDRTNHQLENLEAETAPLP
CCR5/mu opioid receptor complex (Homo sapiens), sequence (P35372 whole entry, looked up): as the sequence (P35372 whole entry) above
CCR5/mu opioid receptor complex (Homo sapiens), sequence (P51681 whole entry, looked up): as the sequence (P51681 whole entry) above

For the molecule `CNC(=O)COCC(=O)NCCCCCCCNC(=O)COCC(=O)Nc1ccc([C@H](CCN2C3CCC2CC(n2c(C)nnc2C(C)C)C3)NC(=O)C2CCC(F)(F)CC2)cc1` (some centres undefined), in data set [1], the affinity corresponds to a Ki of 151 nM. Further, in data set [2], the concentration for half-maximal inhibition (IC50) is 622 nM.
On to `CNC(=O)COCC(=O)Nc1ccc([C@H](CCN2C3CCC2CC(n2c(C)nnc2C(C)C)C3)NC(=O)C2CCC(F)(F)CC2)cc1` (some centres undefined), for which, in data set [2], the concentration for half-maximal inhibition (IC50) was 7910 nM.
In the case of `CNC(=O)COCC(=O)NCCCCCCCNC(=O)COCC(=O)N[C@@H]1CC[C@@]2(O)[C@H]3Cc4ccc(O)c5c4[C@@]2(CCN3CC2CC2)[C@H]1O5`, on Mu-type opioid receptor [3], the outcome was inactive. The molecule also gave an inhibition constant Ki at Mu-type opioid receptor [4] of 9.2 nM. Besides, on Mu-type opioid receptor [5], the IC50 came to 37.8 nM.
`Cc1nnc(C(C)C)n1C1CC2CCC(C1)N2CC[C@H](NC(=O)C1CCC(F)(F)CC1)c1ccc(N)cc1` (some centres undefined) had a Ki in [1] of 15.3 nM. Besides, the IC50 in data set [2] is 14.2 nM.
Take `O=C1CC[C@@]2(O)[C@H]3Cc4ccc(O)c5c4[C@@]2(CCN3CC2CC2)[C@H]1O5`: in the data set listed under Homo sapiens, the inhibition result was “inactive”.
With `Cc1nnc(C(C)C)n1[C@H]1C[C@H]2CC[C@@H](C1)N2CC[C@H](NC(=O)C1CCC(F)(F)CC1)c1ccccc1`, the inhibition entry in data set [6] was “Active”.
With `Cc1nnc(C(C)C)n1C1CC2CCC(C1)N2CC[C@H](NC(=O)C1CCC(F)(F)CC1)c1ccc(NC(=O)COCC(=O)NCCCCCCCNC(=O)COCC(=O)N[C@@H]2CC[C@@]3(O)[C@H]4Cc5ccc(O)c6c5[C@@]3(CCN4CC3CC3)[C@H]2O6)cc1` (some centres undefined), the outcome (at Mu-type opioid receptor [3]; in data set [7]) was inactive. The Activity entry in data set [8] is reported as “Non-toxic”.
With `Cc1nnc(C(C)C)n1C1CC2CCC(C1)N2CC[C@H](NC(=O)C1CCC(F)(F)CC1)c1ccc(NC(=O)OC(C)(C)C)cc1` (some centres undefined), in [2], the IC50 came out at 1570 nM.

These data come from ChEMBL document CHEMBL3217593, “A Bivalent Ligand Targeting the Putative Mu Opioid Receptor and Chemokine Receptor CCR5 Heterodimers: Binding Affinity versus Functional Activities” (Medchemcomm, 2013).
